Values belong to the compound of their own block, whether it stands above or below them.
Key:
[1] = test system: MRC5; experiment: Cytotoxicity against human MRC5 cells assessed as growth inhibition; assay type: cell-based
[2] = test system: Plasmodium falciparum; experiment: Antimalarial activity against chloroquine-resistant erythrocytic stage of Plasmodium falciparum K1 infected in human red blood cells assessed as growth inhibition after 48 hrs by [3H]-hypoxanthine incorporation assay; assay type: functional, organism-based
Outline: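 Erythrocytic P. falciparum in RPMI 1640 without hypoxanthine, with HEPES, NaHCO3, neomycin, Albumax, and human A+ red cells at 2.5% haematocrit and 0.3% parasitaemia. Compounds from a 10 mg/mL DMSO stock, eleven 3-fold dilutions from 100 to 0.002 µg/mL. Incubated 48 h at 37 °C (4% CO2, 3% O2), then 3H-hypoxanthine added for 24 h more. Cells harvested and counted by scintillation. IC50 by linear regression of the sigmoidal curves, mean of two independent assays.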

[3] = test system: Plasmodium falciparum; experiment: Antimalarial activity against chloroquine-sensitive erythrocytic stage of Plasmodium falciparum NF54 infected in human red blood cells assessed as growth inhibition after 72 hrs by [3H]-hypoxanthine incorporation assay
[4] = Selectivity index, ratio of IC50 for rat L6 cells to IC50 for chloroquine-sensitive erythrocytic stage of Plasmodium falciparum NF54; assay type: toxicity, cell-based; conditions: read-out: Ratio IC50
Outline: (§1)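 IC50 in rat L6 skeletal myoblasts divided by the antiplasmodial IC50 for the named strain. L6 cells were seeded at 4000 per well in RPMI 1640 with L-glutamine and 10% FBS and exposed to eleven 3-fold dilutions from 100 to 0.002 µg/mL for 70 h. Alamar Blue was then added for 2 h and fluorescence read at ex 536 / em 588 nm. IC50 by linear regression of the sigmoidal curves.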

[5] = test system: Plasmodium falciparum; experiment: Resistance index, ratio of IC50 for chloroquine-resistant erythrocytic stage of Plasmodium falciparum K1 to IC50 for chloroquine-sensitive erythrocytic stage of Plasmodium falciparum NF54; assay type: functional
[6] = Inhibition of beta-haematin formation after 5 to 6 hrs by UV-vis spectamax plate reader analysis; assay type: functional
Outline: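 Detergent-mediated assay: compounds from DMSO stocks (20, 2, 0.4 mM) in duplicate, 0–1000 µM final. Added water and NP-40, then haematin at 100 µM final in 0.5 M acetate buffer pH 4.8. Incubated at 37 °C for 5–6 h. Pyridine added to 5% v/v final in HEPES pH 7.4 with acetone. Haem–pyridine absorbance read (405 nm). IC50 from sigmoidal fits.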

[7] = test system: L6; experiment: Cytotoxicity against rat L6 cells assessed as growth inhibition after 70 hrs by Alamar blue staining-based inverted microscopic analysis; assay type: cell-based; conditions: L6, 70 h
Outline: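 L6 rat skeletal myoblasts, 4000 cells/well in RPMI 1640 with 1% L-glutamine (200 mM) and 10% FBS. Eleven 3-fold dilutions spanning 100 to 0.002 µg/mL. After 70 h, Alamar Blue added for 2 h more. Fluorescence read at ex 536/em 588 nm. IC50 from sigmoidal dose–inhibition curves by linear regression.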

[8] = Selectivity index, ratio of IC50 for rat L6 cells to IC50 for chloroquine-resistant erythrocytic stage of Plasmodium falciparum K1; assay type: toxicity, cell-based; conditions: read-out: Ratio IC50; outline: as §1
[9] = test system: Plasmodium berghei; experiment: Antimalarial activity against Plasmodium berghei infected in Swiss mouse assessed as reduction in parasitaemia at 20 mg/kg, ip administered for 4 days measured on day 4 post last dose by FACS analysis relative to control; assay type: functional; parameters: scale not given: the % may be the effect or the level left; conditions: route intraperitoneal
Outline: (§2)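 Intraperitoneal dosing at 20 mg/kg daily for four consecutive days. Parasitaemia read on day 4 and day 7. Activity is the difference between mean percent parasitaemia of the control group (n = 5 mice) and the treated group, expressed as a percent of control.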

[10] = test system: Plasmodium berghei; experiment: Antimalarial activity against Plasmodium berghei infected in Swiss mouse assessed as reduction in parasitaemia at 20 mg/kg, ip administered for 4 days measured on day 7 by FACS analysis relative to control; assay type: functional; parameters: scale not given: the % may be the effect or the level left; conditions: route intraperitoneal; outline: as §2
[11] = Solubility of the compound in water; assay type: physicochemical; conditions: buffer

Structure (SMILES): Cn1c2nc3ccccc3c-2cc2cc(Br)ccc21
IC50 [1]: > 32 µM

Structure (SMILES): COC(=O)c1ccc2nc3n(C)c4ccc(C(=O)OC)cc4c(NCCCNC(=O)Nc4ccccc4)c-3c2c1
IC50 [2]: 40.8 nM
IC50 [3]: 16.7 nM
selectivity ratio [4]: 1590
Ratio IC50 [5]: 2.44
IC50 [6]: 4.6 µM
IC50 [7]: 26500 nM
selectivity ratio [8]: 650

IC50 [6]: 123 µM
Structure (SMILES): COC(=O)c1ccc2nc3n(C)c4ccccc4c(NCCCO)c-3c2c1
IC50 [3]: 278 nM
IC50 [7]: 639 nM

Structure (SMILES): Cn1c2nc3ccccc3c-2c(NCCCN)c2ccccc21
selectivity ratio [4]: 3.5

Structure (SMILES): COC(=O)c1ccc2nc3n(C)c4ccc(C(=O)OC)cc4c(NCCCN)c-3c2c1
IC50 [2]: 11.9 nM
IC50 [3]: 9.52 nM
selectivity ratio [4]: 146
Ratio IC50 [5]: 1.25
IC50 [6]: 13 µM
IC50 [7]: 1390 nM
selectivity ratio [8]: 117

Structure (SMILES): COC(=O)c1ccc2nc3n(C)c4ccccc4c(NCCCN)c-3c2c1
IC50 [2]: 30.3 nM
Activity [9]: 33.4%
IC50 [3]: 24.8 nM
selectivity ratio [4]: 8.79
Ratio IC50 [5]: 1.22
IC50 [6]: 48.9 µM
IC50 [7]: 218 nM
Activity [10]: 72.5%
selectivity ratio [8]: 7.19

Structure (SMILES): COC(=O)c1ccc2c(c1)c(NCCCN)c1c3ccccc3nc-1n2C
IC50 [2]: 22.1 nM
Activity [9]: 33.4%
IC50 [3]: 8.28 nM
selectivity ratio [4]: 40.7
Ratio IC50 [5]: 2.67
IC50 [6]: 104 µM
IC50 [7]: 337 nM
Activity [10]: 72.5%
selectivity ratio [8]: 15.2

Structure (SMILES): COC(=O)c1ccc2c(c1)c(NCCCNC(=O)Nc1ccccc1)c1c3ccccc3nc-1n2C
IC50 [2]: 56.1 nM
IC50 [3]: 4.16 nM
selectivity ratio [4]: 181
Ratio IC50 [5]: 13.5
IC50 [6]: 23 µM
IC50 [7]: 754 nM
selectivity ratio [8]: 13.4

Structure (SMILES): Cn1c2nc3ccc(Br)cc3c-2c(NCCCN)c2cc(Cl)ccc21
IC50 [2]: 19.2 nM
IC50 [3]: 2.16 nM
selectivity ratio [4]: 186
Ratio IC50 [5]: 8.89
IC50 [6]: 30.1 µM
IC50 [7]: 401 nM
selectivity ratio [8]: 20.9

Structure (SMILES): COC(=O)c1ccc2nc3n(C)c4ccccc4c(NCCCNC(=O)Nc4ccccc4)c-3c2c1
IC50 [2]: 68.4 nM
IC50 [3]: 14.5 nM
selectivity ratio [4]: 178
Ratio IC50 [5]: 4.71
IC50 [6]: 12.8 µM
IC50 [7]: 2580 nM
selectivity ratio [8]: 37.7

IC50 [6]: 55.5 µM
Structure (SMILES): COC(=O)c1ccc2nc3n(C)c4ccccc4c(N4CCOCC4)c-3c2c1
IC50 [3]: 1770 nM
selectivity ratio [4]: 2.15
IC50 [7]: 3810 nM

IC50 [6]: 106 µM
Structure (SMILES): COC(=O)c1ccc2nc3n(C)c4ccccc4c(N4CCCN(C)CC4)c-3c2c1
IC50 [3]: 750 nM
selectivity ratio [4]: 8.25
IC50 [7]: 6190 nM

Structure (SMILES): COC(=O)c1ccc2c(c1)c(NCCCNC(=O)Nc1ccccc1)c1c3cc(Br)ccc3nc-1n2C
IC50 [2]: 19.7 nM
IC50 [3]: 7.15 nM
selectivity ratio [4]: 157
Ratio IC50 [5]: 2.75
IC50 [6]: 10.1 µM
IC50 [7]: 1120 nM
selectivity ratio [8]: 56.9

IC50 [6]: 16 µM
Structure (SMILES): COC(=O)c1ccc2nc3n(C)c4ccc(Br)cc4c(NCCCNC(=O)Nc4ccccc4)c-3c2c1
IC50 [3]: 8.05 nM
selectivity ratio [4]: 837
IC50 [7]: 6740 nM

Structure (SMILES): COC(=O)c1ccc2c(c1)c(NCCCN)c1c3cc(Br)ccc3nc-1n2C
IC50 [2]: 15.9 nM
IC50 [3]: 4.54 nM
selectivity ratio [4]: 232
Ratio IC50 [5]: 3.5
IC50 [6]: 10.2 µM
IC50 [7]: 1050 nM
selectivity ratio [8]: 66

solubility [11]: soluble
Structure (SMILES): Cn1c2nc3ccc(C(=O)O)cc3c-2c(NCCCN)c2ccccc21
IC50 [3]: 1690 nM
selectivity ratio [4]: 66.8
IC50 [7]: 113000 nM

solubility [11]: soluble
Structure (SMILES): CN(C)CCCNc1c2c3cc(C(=O)O)ccc3nc-2n(C)c2ccccc12
IC50 [3]: 2160 nM
selectivity ratio [4]: 30.6
IC50 [7]: 66200 nM

Structure (SMILES): COC(=O)c1ccc2nc3n(C)c4ccc(Cl)cc4c(NCCCN)c-3c2c1
IC50 [2]: 20.2 nM
IC50 [3]: 7.57 nM
selectivity ratio [4]: 56.4
Ratio IC50 [5]: 2.67
IC50 [6]: 25.4 µM
IC50 [7]: 427 nM
selectivity ratio [8]: 21.1

Structure (SMILES): COC(=O)c1ccc2nc3n(C)c4ccc(Cl)cc4c(NCCCNC(=O)Nc4ccccc4)c-3c2c1
IC50 [2]: 23.3 nM
IC50 [3]: 13.6 nM
selectivity ratio [4]: 246
Ratio IC50 [5]: 1.71
IC50 [6]: 14.9 µM
IC50 [7]: 3340 nM
selectivity ratio [8]: 143

Structure (SMILES): COC(=O)c1ccc2c(c1)c(NCCCNC(=S)Nc1ccccc1)c1c3ccccc3nc-1n2C
IC50 [2]: 16.1 nM
IC50 [3]: 1.81 nM
selectivity ratio [4]: 321
Ratio IC50 [5]: 8.89
IC50 [6]: 15.7 µM
IC50 [7]: 581 nM
selectivity ratio [8]: 36.1

Structure (SMILES): Cn1c2nc3ccc(Br)cc3c-2c(NCCCNC(=O)Nc2ccccc2)c2cc(Cl)ccc21
IC50 [2]: 16.8 nM
IC50 [3]: 5.59 nM
selectivity ratio [4]: 73
Ratio IC50 [5]: 3
IC50 [6]: 17.8 µM
IC50 [7]: 408 nM
selectivity ratio [8]: 24.3

Structure (SMILES): Cn1c2nc3ccccc3c-2cc2ccccc21 [NEOCRYPTOLEPINE]
selectivity ratio [4]: 2
Ratio IC50 [5]: 1.07
selectivity ratio [8]: 1.88

Structure (SMILES): COC(=O)c1ccc2nc3n(C)c4ccccc4c(NCCCCN)c-3c2c1
IC50 [3]: 55.8 nM
selectivity ratio [4]: 7.81
IC50 [7]: 436 nM

IC50 [6]: 11.5 µM
Structure (SMILES): COC(=O)c1ccc2nc3n(C)c4ccc(Br)cc4c(NCCCN)c-3c2c1
IC50 [3]: 2.27 nM
selectivity ratio [4]: 361
IC50 [7]: 819 nM

IC50 [6]: 51.5 µM
Structure (SMILES): COC(=O)c1ccc2nc3n(C)c4ccccc4c(NCCN(C)C)c-3c2c1
IC50 [3]: 42.5 nM
selectivity ratio [4]: 7.41
IC50 [7]: 315 nM

Structure (SMILES): COC(=O)c1ccc2nc3n(C)c4ccc(C(=O)OC)cc4c(NCCCNC(=S)Nc4ccccc4)c-3c2c1
IC50 [2]: 50.4 nM
IC50 [3]: 14.4 nM
selectivity ratio [4]: 43.5
Ratio IC50 [5]: 3.5
IC50 [6]: 7.5 µM
IC50 [7]: 627 nM
selectivity ratio [8]: 12.4

solubility [11]: soluble
Structure (SMILES): CN(C)CCNc1c2c3cc(C(=O)O)ccc3nc-2n(C)c2ccccc12
IC50 [3]: 2550 nM
selectivity ratio [4]: 7.84
IC50 [7]: 20000 nM

Structure (SMILES): COC(=O)c1ccc2nc3n(C)c4ccccc4c(NCCCNC(=S)Nc4ccccc4)c-3c2c1
IC50 [2]: 64.4 nM
IC50 [3]: 6.03 nM
selectivity ratio [4]: 467
Ratio IC50 [5]: 10.7
IC50 [6]: 10.8 µM
IC50 [7]: 2820 nM
selectivity ratio [8]: 43.8

IC50 [6]: 62.5 µM
Structure (SMILES): COC(=O)c1ccc2nc3n(C)c4ccccc4c(NCCCN(C)C)c-3c2c1
IC50 [3]: 33.3 nM
selectivity ratio [4]: 8.05
IC50 [7]: 268 nM

IC50 [6]: 18.4 µM
Structure (SMILES): CCN(CC)CCCC(C)Nc1ccnc2cc(Cl)ccc12 (configuration not stated) [CHLOROQUINE]

Reference: ChEMBL document CHEMBL2390835, “Synthesis and antimalarial testing of neocryptolepine analogues: addition of ester function in SAR study of 2,11-disubstituted indolo[2,3-b]quinolines” (Eur J Med Chem, 2013)
